{"data": "Published values from different studies", "organism": "Klebsiella pneumoniae", "effect on": "microbial growth"}
{"Structure (SMILES)": "CCCCCCC#Cc1cncc(-c2nnc(SCc3cc([N+](=O)[O-])cc([N+](=O)[O-])c3)n2C2CCNCC2)c1", "assay": "broth dilution", "system": "DSM30104", "MIC": "> 64 µg/mL"}
{"Structure (SMILES)": "N[C@@H](Cc1c[nH]c2ccc(Cl)cc12)C(=O)O", "system": "MGH78578", "setting": "18 h", "MIC": "> 200 µM"}
{"Structure (SMILES)": "CC1(C)S[C@@H]2[C@H](NC(=O)[C@H](N)c3ccc(O)cc3)C(=O)N2[C@H]1C(=O)O", "assay": "broth dilution", "system": "ATCC13883", "MIC": "> 64 µg/mL"}
{"Structure (SMILES)": "[H]/N=C(/N)N[C@H]1[C@H](O)[C@@H](O)[C@H](O[C@@H]2O[C@@H](C)[C@](O)(C=O)[C@H]2O[C@@H]2O[C@@H](CO)[C@H](O)[C@@H](O)[C@@H]2NC)[C@@H](N/C(N)=N\\[H])[C@@H]1O", "assay": "broth dilution", "system": "ATCC700603", "MIC": "> 512 µg/mL"}
{"Structure (SMILES)": "O=C(O)c1cn(C2CC2)c2cc(N3CCNCC3)c(F)cc2c1=O", "assay": "broth dilution", "system": "ATCC27736", "setting": "16 h", "MIC": "0.1 µM"}
{"Structure (SMILES)": "[H]/N=C(\\N/C(=N/[H])NCCCCCCNC(=N)NC(=N)Nc1ccc(Cl)cc1)Nc1ccc(Cl)cc1", "system": "ATCC4352", "MIC": "1 µM"}
{"Structure (SMILES)": "CC1(C)S[C@@H]2[C@H](NC(=O)[C@H](N)c3ccccc3)C(=O)N2[C@H]1C(=O)O", "assay": "broth dilution", "system": "ATCC43816", "MIC": "172 µM"}
{"Structure (SMILES)": "CN(C)c1ccc(O)c2c1C[C@H]1C[C@H]3[C@H](N(C)C)C(O)=C(C(N)=O)C(=O)[C@@]3(O)C(O)=C1C2=O", "assay": "broth dilution", "system": "ATCC43816", "MIC": "1 µg/mL"}
{"Structure (SMILES)": "CCCCCCC#Cc1cncc(-c2nnc(SCc3ccc(Cl)cc3)n2CCCN)c1", "assay": "broth dilution", "system": "DSM30104", "MIC": "32 µg/mL"}
{"Structure (SMILES)": "C[C@@H](O)[C@H]1C(=O)N2C(C(=O)O)=C(S[C@@H]3CN[C@H](C(=O)N(C)C)C3)[C@H](C)[C@H]12", "assay": "broth dilution", "system": "ATCC700603", "MIC": "2 µg/mL"}
{"Structure (SMILES)": "O=C(N[C@H](CO)[C@H](O)c1ccc([N+](=O)[O-])cc1)C(Cl)Cl", "assay": "broth dilution", "system": "ATCC43816", "MIC": "4 µg/mL"}
{"Structure (SMILES)": "CC[C@H]1OC(=O)[C@H](C)[C@@H](O[C@H]2C[C@@](C)(OC)[C@@H](O)[C@H](C)O2)[C@H](C)[C@@H](O[C@@H]2O[C@H](C)C[C@H](N(C)C)[C@H]2O)[C@](C)(O)C[C@@H](C)CN(C)[C@H](C)[C@@H](O)[C@]1(C)O", "assay": "broth dilution", "system": "ATCC13883", "MIC": "1 µg/mL"}
{"Structure (SMILES)": "CC[C@H]1OC(=O)[C@H](C)[C@@H](O[C@H]2C[C@@](C)(OC)[C@@H](O)[C@H](C)O2)[C@H](C)[C@@H](O[C@@H]2O[C@H](C)C[C@H](N(C)C)[C@H]2O)[C@](C)(O)C[C@@H](C)C(=O)[C@H](C)[C@@H](O)[C@]1(C)O", "assay": "broth dilution", "system": "ATCC43816", "MIC": "32 µg/mL"}
{"Structure (SMILES)": "CCCCCCCCN=c1ccn(CCCCCCCCCCn2ccc(=NCCCCCCCC)cc2)cc1", "system": "ATCC4352", "MIC": "0.5 µM"}
{"Structure (SMILES)": "C[C@H]1COc2c(N3CCN(C)CC3)c(F)cc3c(=O)c(C(=O)O)cn1c23", "assay": "broth dilution", "system": "ATCC43816", "MIC": "< 0.5 µg/mL"}
{"Structure (SMILES)": "O=C(O)c1cn(C2CC2)c2cc(N3CCNCC3)c(F)cc2c1=O", "assay": "broth dilution", "system": "ATCC700603", "MIC": "> 512 µg/mL"}
{"Structure (SMILES)": "CCCCCCC#Cc1cncc(-c2nnc(SCc3ccc([N+](=O)[O-])cc3)n2CCCN)c1", "assay": "broth dilution", "system": "DSM30104", "MIC": "> 64 µg/mL"}
{"Structure (SMILES)": "C[C@@H](O)[C@H]1C(=O)N2C(C(=O)O)=C(S[C@@H]3CN[C@H](C(=O)N(C)C)C3)[C@H](C)[C@H]12", "assay": "broth dilution", "system": "ATCC43816", "MIC": "< 0.5 µg/mL"}
{"Structure (SMILES)": "C[C@@H](O)[C@H]1C(=O)N2C(C(=O)O)=C(SCCN=CN)C[C@H]12", "assay": "broth dilution", "system": "ATCC13883", "MIC": "4 µg/mL"}
{"Structure (SMILES)": "Cc1nnc(SCC2=C(C(=O)O)N3C(=O)[C@@H](NC(=O)Cn4cnnn4)[C@H]3SC2)s1", "assay": "broth dilution", "system": "ATCC43816", "MIC": "1 µg/mL"}
{"Structure (SMILES)": "CO/N=C(\\C(=O)N[C@@H]1C(=O)N2C(C(=O)O)=CCS[C@H]12)c1csc(N)n1", "assay": "broth dilution", "system": "ATCC13883", "MIC": "0.125 µg/mL"}
